No end group written: not given here.
What was measured:
α-synuclein = assay type: cell-based, human
PLCβ1 [1] = assay: Western blot of PLCβ1 level in SK-N-SH cells under oxidative stress; assay type: cell-based, human
PLCβ1 [2] = assay type: biochemical
purified α-synuclein = assay: CoCl2-induced aggregation of purified α-synuclein, SDS gel; assay type: biochemical
[3] = tested on: α-synuclein self-association in SK-N-SH cells; assay type: cell-based, human
[4] = tested on: α-synuclein self-association in PC12 cells; assay: GFP-α-synuclein/mCherry-α-synuclein FRET in PC12 cells; assay type: cell-based, human; details: 50 µM peptide microinjected, viewed within 2 h
Procedure, shortened: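 PC12 cells (DMEM, 10% horse serum, 5% FBS, 37 °C, 5% CO₂) are electroporated with eGFP- and mCherry-α-synuclein and plated on glass-bottom dishes 24 h later. Medium is switched to phenol-free L-15. Peptide (50 µM in pipette; 100 mM KCl, 5 mM K₂HPO₄, pH 7.4, 5 µM DAPI marker) is injected into cytoplasm for 0.4 s (30/15 hPa). Viable cells are selected, then confocal FRET is imaged within 2 h.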

[5] = tested on: PLCβ1-α-synuclein association; assay: In vitro FRET: CPM-PLCβ1 / Dabcyl-α-synuclein association; assay type: binding; details: 200 µM and 500 µM peptide
PLCβ1-C3PO interaction = details: in vitro FRET; ref Sahu, Guo, and Scarlata, unpublished results; cited from earlier work
neuronal cells = details: overexpression of α-synuclein; ref [34]; cited from earlier work
PLCβ [6] = details: inhibition can be overcome by G proteins; ref [15]; cited from earlier work
PLCβ1 [7] = details: in cells; ref [16]; cited from earlier work
PLCβ [8] = details: among α-synuclein binding partners; ref [15]; cited from earlier work

## [Cl-].[Cl-].[Co+2] [CoCl2]
α-synuclein
  Amount of α-synuclein: little effect on the amount of α-synuclein
  α-Synuclein tetramers vs monomers: increase in α-synuclein tetramers at the expense of monomers
PLCβ1 [1]
  Cellular level of PLCβ1: significantly reduces the cellular level of PLCβ1
PLCβ1 [2]
  Amount of native PLCβ1: reduces the amount of native PLCβ1
Purified α-synuclein
  α-Synuclein aggregation induced by CoCl2: produces visible α-synuclein aggregation
[3]
  GFP-α-synuclein/mCherry-α-synuclein FRET, oxidative stress: significant increase in FRET

## CKKVVLPTLASLR [peptide]
[4]
  GFP-α-synuclein/mCherry-α-synuclein FRET, peptide: the same within error
[5]
  PLCβ1-α-synuclein association: inhibits PLCβ1-α-synuclein association

## α-synuclein
PLCβ1-C3PO interaction
  Interaction of Alexa488-PLCβ1 with Alexa546-C3PO: prevents Alexa488-PLCβ1 from interacting with Alexa546-C3PO
Neuronal cells
  Inclusions and neuronal death on overexpression: cause inclusions and neuronal death
PLCβ1 [1]; oxidative stress, α-synuclein present
  Decrease of PLCβ1 level due to oxidation, effect of α-synuclein: more pronounced in the presence of α-synuclein
PLCβ [6]
  PLCβ activity: inhibits PLCβ activity
PLCβ1 [7]
  Intracellular level of PLCβ1: raises the intracellular level of the enzyme
  PLCβ1 degradation by calpain: prevents PLCβ1 degradation by calpain
PLCβ [8]
  Affinity of PLCβ for α-synuclein: one of the strongest affinities
